One test concerns the target T1, Urease subunit alpha/Urease subunit beta (Helicobacter pylori (strain ATCC 700392 / 26695) (Campylobacterpylori), UniProt P69996). Put plainly: Inhibition of Helicobacter pylori ATCC 43504 urease-mediated ammonia production preincubated for 1.5 hrs by indophenol method.
T1 sequence (P69996 whole entry): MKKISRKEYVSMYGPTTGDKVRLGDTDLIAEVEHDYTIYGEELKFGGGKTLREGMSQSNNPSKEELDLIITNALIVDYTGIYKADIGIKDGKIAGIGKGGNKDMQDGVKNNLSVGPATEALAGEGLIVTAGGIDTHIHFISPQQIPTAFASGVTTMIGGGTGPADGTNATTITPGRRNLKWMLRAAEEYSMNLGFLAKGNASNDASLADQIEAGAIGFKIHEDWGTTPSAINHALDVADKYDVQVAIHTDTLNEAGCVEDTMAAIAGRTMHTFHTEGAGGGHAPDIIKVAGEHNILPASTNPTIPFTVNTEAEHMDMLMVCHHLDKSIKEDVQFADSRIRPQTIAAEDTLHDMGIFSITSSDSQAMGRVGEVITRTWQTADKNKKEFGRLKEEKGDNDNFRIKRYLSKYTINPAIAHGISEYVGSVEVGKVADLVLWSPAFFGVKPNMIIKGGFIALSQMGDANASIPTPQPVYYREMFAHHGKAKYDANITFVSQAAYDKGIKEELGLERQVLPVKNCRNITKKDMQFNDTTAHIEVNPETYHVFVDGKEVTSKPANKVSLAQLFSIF
T1 sequence (P14916 whole entry, further chain): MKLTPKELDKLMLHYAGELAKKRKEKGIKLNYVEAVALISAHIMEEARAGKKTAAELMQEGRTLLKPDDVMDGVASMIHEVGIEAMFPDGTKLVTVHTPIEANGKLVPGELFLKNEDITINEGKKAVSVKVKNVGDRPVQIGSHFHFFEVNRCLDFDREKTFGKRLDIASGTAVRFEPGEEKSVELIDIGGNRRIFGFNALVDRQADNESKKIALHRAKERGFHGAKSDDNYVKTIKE
The compound `O=c1cc(-c2ccc(O)cc2)oc2cc(O)cc(O)c12` [APIGENIN] gave an IC50 of 138 µM. The same measure, in the same setting: the result for `COc1ccc(C2=CCc3c(OC)c(OC)c(OC)c(OC)c3O2)cc1` reads 3790 µM; that for `O=c1c(O)c(-c2ccc(O)c(O)c2)oc2cc(O)cc(O)c12` [QUERCETIN], 11 µM; that for `O=c1c(-c2ccc(O)cc2)coc2cc(O)ccc12` [DAIDZEIN], 556 µM. Compound `COc1ccc(C2C=Cc3c(OC)c(OC)c(OC)c(OC)c3O2)cc1` (stereo not given) came in with a half-inhibitory concentration (IC50) of 4170 µM. Same read-out and setting: the result for `Oc1cc(O)c2c(c1)OC(c1ccc(O)c(O)c1)C=C2` (stereo not given) reads 4.42 µM. Consider `Oc1ccc(C2COc3cc(O)ccc3C2)cc1` (stereo not given), for which the 50% inhibitory concentration (IC50) was found to be 92.9 µM. The compound `COc1ccc(C2COc3cc(O)ccc3C2)cc1` (stereo not given) showed an IC50 of 358 µM.

Compound `COc1cc(O)c(C(=O)CCc2ccccc2)c(OC)c1` returned an IC50 of 1670 µM. Same read-out and setting: to `O=c1cc(-c2ccccc2)oc2cc(O)c(O)c(O)c12` [BAICALEIN] belongs 291 µM. Same read-out and setting: the result for `COc1ccc(C(C)C(=O)c2ccc(OC)cc2O)cc1` (stereo not given) reads 2180 µM; that for `COc1ccc(C2CC(O)c3c(OC)c(OC)c(OC)c(OC)c3O2)cc1` (stereo not given), 4850 µM. `Oc1ccc(C2=COc3c(ccc(O)c3O)C2)cc1`: half-maximal inhibition (IC50) was put at 0.85 µM. Against the preceding compound, the IC50 is about 5700-fold lower. Same read-out and setting: the result for `COc1ccc(C(C)C(=O)c2ccc(O)cc2O)cc1` (stereo not given) reads 1050 µM. On the same count and under the same terms, the result for `COc1ccc(-c2coc3cc(O)ccc3c2=O)cc1` [FORMONONETIN] reads 2000 µM; that for `O=c1cc(-c2ccccc2)oc2cc(O)cc(O)c12` [CHRYSIN], 302 µM. `O=C1CC(c2ccc(O)cc2)Oc2cc(O)cc(O)c21` (stereo not given) returned a 50% inhibitory concentration (IC50) of 328 µM. Same read-out and setting: to `COc1cc(OC)c2c(=O)cc(-c3ccccc3)oc2c1` [CHRYSIN DIMETHYL ETHER] belongs 2180 µM; to `Oc1cc(O)c2c(c1)OC(c1ccccc1)C=C2` (stereo not given), 33.2 µM. Regarding `COc1ccc(-c2cc(=O)c3c(OC)c(OC)c(OC)c(OC)c3o2)cc1` [TANGERETIN], inhibition was half-maximal at 4630 µM (IC50).

Consider `COc1cc(O)c(C(=O)/C=C/c2ccccc2)c(OC)c1` [FLAVOKAWAIN B], for which the IC50 turned out to be 1220 µM. This IC50 lies about 3.8-fold lower than the previous one. Compound `COc1ccc(C2COc3cc(OC)ccc3C2O)cc1` (stereo not given) returned an IC50 of 3870 µM.

`COc1ccc(C2=COc3cc(O)ccc3C2)cc1` gave a half-inhibitory concentration (IC50) of 86.2 µM. For `COc1ccc(-c2coc3cc(OC)ccc3c2=O)cc1`, the IC50 was 3530 µM. This IC50 lies about 41-fold higher than the previous one.

With `Oc1cc2c(c(O)c1O)C=CC(c1ccccc1)O2` (stereo not given), the midpoint of inhibition, the IC50, lay at 22.1 µM. This IC50 lies about 160-fold lower than the previous one. Same read-out and setting: to `O=c1cc(-c2ccc(O)c(O)c2)oc2cc(O)cc(O)c12` [LUTEOLIN] belongs 35.4 µM. Still for that read-out and setting: the result for `COc1ccc(C2COc3cc(OC)ccc3C2)cc1` (stereo not given) reads 1780 µM; that for `COc1cc(O)c(C(=O)CCc2ccccc2)c(O)c1`, 978 µM.

Another test deals with T1, Urease subunit alpha/Urease subunit beta. The test can be described thus: Competitive inhibition of Helicobacter pylori ATCC 43504 urease using urea as substrate by Lineweaver-Burk/Dixon plot analysis. Summed up:
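Crude urease from H. pylori ATCC 43504, grown 24 h at 37 °C under microaerobic conditions in Brucella broth with 10% heat-inactivated horse serum. Enzyme (10 U) was pre-incubated with inhibitor for 1.5 h at room temperature. Ammonia was read by the indophenol method while urea varied at several inhibitor levels. Ki came from a Lineweaver–Burk slope replot x-intercept or a Dixon plot intersection. Run in triplicate.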
With `Oc1ccc(C2=COc3c(ccc(O)c3O)C2)cc1`, the Ki amounted to 0.641 µM. This counts as sub-micromolar.

The target in a further test is Urease subunit alpha/Urease subunit beta (Helicobacter pylori (strain ATCC 700392 / 26695) (Campylobacterpylori)) (UniProt P69996+P14916). The test can be described thus: Ratio of acetohydroxamic acid IC50 to compound IC50 for Helicobacter pylori ATCC 43504 urease.
Sequence of Urease subunit alpha/Urease subunit beta (Helicobacter pylori (strain ATCC 700392 / 26695) (Campylobacterpylori)) (P14916 whole entry, looked up): as the sequence (P14916 whole entry, further chain) above
Sequence of Urease subunit alpha/Urease subunit beta (Helicobacter pylori (strain ATCC 700392 / 26695) (Campylobacterpylori)) (P69996 whole entry, looked up): as the sequence (P69996 whole entry) above
As to `Oc1ccc(C2=COc3c(ccc(O)c3O)C2)cc1`, the Ratio IC50 was 20.
